Experimental data taken from ChEMBL document CHEMBL6177921, “Enhancing the antimycobacterial efficacy of pyridine-4-carbohydrazide: linkage to additional antimicrobial agents via oxocarboxylic acids” (RSC Med Chem, 2025).
In brackets after ≈: the same amount, converted by molar mass.

Assays:
Format in all cases: functional
Mycobacterium kansasii [1] = assay: Antimycobacterial activity against multi-drug resistant Mycobacterium kansasii CNCTC 6509/96 clinical isolate assessed as bacterial growth inhibition incubated for 14 days by two-fold serial dilution method; details: CNCTC 6509/96, 336 h, time 14 day
Summary of the method: (§1)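 M. kansasii clinical isolate 6509/96 (stock dilution 10−4) in Šula's semisynthetic liquid medium; two-fold serial dilutions 1000 to 1 μM, DMSO final 1.0% v/v; final load 1.5 × 10^5 CFU mL−1; MIC read visually as complete growth inhibition at 7, 14 and 21 days.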

[2] = system: Mycobacterium tuberculosis; assay: Antimycobacterial activity against multidrug sensitive Mycobacterium tuberculosis H37Rv CNCTC 331/88 assessed as bacterial growth inhibition incubated for 14 days by two-fold serial dilution method; details: H37Rv CNCTC 331/88, 336 h, time 14 day
Mycobacterium kansasii [3] = assay: Antimycobacterial activity against multi-drug resistant Mycobacterium kansasii clinical isolate CNCTC 6509/96 assessed as bacterial growth inhibition incubated for 21 days by two-fold serial dilution method; details: CNCTC 6509/96, 504 h, time 21 day; summary of the method: as §1
Mycobacterium avium [4] = assay: Antimycobacterial activity against INH/RIF/rifabutin/OFX/EMB resistant Mycobacterium avium CNCTC 330/88 assessed as bacterial growth inhibition incubated for 14 days by two-fold serial dilution method; details: CNCTC 330/88, 336 h, time 14 day
Summary of the method: (§2)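 M. avium CNCTC 330/88 (stock suspension dilution 10−5) grown in Šula's semisynthetic liquid medium; two-fold serial dilutions 1000 to 1 μM from DMSO stocks (final DMSO 1.0% v/v); final load 1.5 × 10^5 CFU mL−1; MIC read visually as lowest concentration giving complete growth inhibition after 14 and 21 days.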

Mycobacterium avium [5] = assay: Antimycobacterial activity against INH/RIF/rifabutin/OFX/EMB resistant Mycobacterium avium CNCTC 330/88 assessed as bacterial growth inhibition incubated for 21 days by two-fold serial dilution method; details: CNCTC 330/88, 504 h, time 21 day; summary of the method: as §2
Mycobacterium kansasii [6] = assay: Antimycobacterial activity against INH/RIF/rifabutin/OFX/EMB Mycobacterium kansasii CNCTC 6509/96 clinical isolate assessed as bacterial growth inhibition incubated for 7 days by two-fold serial dilution method; details: CNCTC 6509/96, 168 h, time 7 day
Summary of the method: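 Šula's liquid semisynthetic medium; M. kansasii clinical isolate 6509/96 used at stock dilution 10−4, final ~1.5 × 10^5 CFU mL−1. Two-fold dilutions ran 1000–1 μM with final DMSO 1.0% (v/v). MIC was read visually as complete growth inhibition after 7, 14 and 21 days.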

[7] = system: Mycobacterium tuberculosis; assay: Antimycobacterial activity against Mycobacterium tuberculosis H37Rv CNCTC 331/88 assessed as bacterial growth inhibition incubated for 21 days by two fold serial dilution method; details: H37Rv CNCTC 331/88, 504 h, time 21 day
[8] = system: Trichophyton interdigitale; assay: Antifungal activity against Trichophyton interdigitale CCM 8377 measured after 24 to 48 hrs by microdilution broth method; details: time 24-48 hrs
Lichtheimia corymbifera = assay: Antifungal activity against Lichtheimia corymbifera CCM 8077 measured after 24 to 48 hrs by microdilution broth method; details: time 24-48 hrs
Summary of the method: (§3)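 Filamentous fungi tested by broth microdilution per EUCAST with minor changes. Compounds were tested at 0.98–500 μM with final DMSO ≤1.0% (v/v). Plates were incubated statically, dark and humidified, at 35 ± 2 °C for 24 and 48 h. MIC was the lowest concentration showing no visible growth.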

Candida parapsilosis [9] = assay: Antifungal activity against Candida parapsilosis CCM 8260 measured after 24 to 48 hrs by microdilution broth method; details: Lodderomyces parapsilosis, time 24-48 hrs
Summary of the method: (§4)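 Yeast broth microdilution per EUCAST, slightly modified. Medium was RPMI-1640 with 2% glucose, MOPS-buffered to pH 7.0. Compounds were tested at 0.98–500 μM with final DMSO ≤1.0% (v/v). Inoculum came from 18–24 h cultures, final ~1–5 × 10^5 CFU mL−1. Plates were incubated statically, dark and humidified, at 35 ± 2 °C. MIC was read visually at 24 and 48 h (no visible growth).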

Aspergillus fumigatus = assay: Antifungal activity against Aspergillus fumigatus ATCC 204305 measured after 24 to 48 hrs by microdilution broth method; details: time 24-48 hrs; summary of the method: as §3
Candida tropicalis [10] = assay: Antifungal activity against Candida tropicalis ATCC 750 measured after 24 to 48 hrs by microdilution broth method; details: time 24-48 hrs; summary of the method: as §4
Pichia kudriavzevii [11] = assay: Antifungal activity against Candida krusei ATCC 6258 measured after 24 to 48 hrs by microdilution broth method; details: time 24-48 hrs; summary of the method: as §4
Aspergillus flavus = assay: Antifungal activity against Aspergillus flavus CCM 8363 measured after 24 to 48 hrs by microdilution broth method; details: time 24-48 hrs; summary of the method: as §3
Candida albicans [12] = assay: Antifungal activity against Candida albicans CCM 8320 measured after 24 to 48 hrs by microdilution broth method; details: time 24-48 hrs; summary of the method: as §4
Candida tropicalis [13] = assay: Antifungal activity against Candida tropicalis CCM 8264 measured after 24 to 48 hrs by microdilution broth method; details: time 24-48 hrs; summary of the method: as §4
Candida parapsilosis [14] = assay: Antifungal activity against Candida parapsilosis ATCC 22019 measured after 24 to 48 hrs by microdilution broth method; details: Lodderomyces parapsilosis, time 24-48 hrs; summary of the method: as §4
Candida albicans [15] = assay: Antifungal activity against Candida albicans ATCC 24443 measured after 24 to 48 hrs by microdilution broth method; details: time 24-48 hrs; summary of the method: as §4
Pichia kudriavzevii [16] = assay: Antifungal activity against Candida krusei CCM 8271 measured after 24 to 48 hrs by microdilution broth method; details: time 24-48 hrs; summary of the method: as §4
[17] = system: Trichophyton interdigitale; assay: Antifungal activity against Trichophyton interdigitale ATCC 9533 measured after 24 to 48 hrs by microdilution broth method; details: time 24-48 hrs

SMILES	MIC (Mycobacterium kansasii [1]) [µM]	MIC [2] [µM]	MIC (Mycobacterium kansasii [3]) [µM]	MIC (Mycobacterium avium [4]) [µM]	MIC (Mycobacterium avium [5]) [µM]	MIC (Mycobacterium kansasii [6]) [µM]	MIC [7] [µM]	MIC [8] [µM]	MIC (Lichtheimia corymbifera) [µM]	MIC (Candida parapsilosis [9]) [µM]	MIC (Aspergillus fumigatus) [µM]	MIC (Candida tropicalis [10]) [µM]	MIC (Pichia kudriavzevii [11]) [µM]	MIC (Aspergillus flavus) [µM]	MIC (Candida albicans [12]) [µM]	MIC (Candida tropicalis [13]) [µM]	MIC (Candida parapsilosis [14]) [µM]	MIC (Candida albicans [15]) [µM]	MIC (Pichia kudriavzevii [16]) [µM]	MIC [17] [µM]
COC(=O)c1ccc(NS(=O)(=O)c2ccc(N)cc2)cc1O	> 1000	250 (≈ 80.6 µg/mL)	> 1000	> 1000	> 1000	1000 (≈ 322 µg/mL)	250 (≈ 80.6 µg/mL)													
Cc1cc(C)nc(NS(=O)(=O)c2ccc(NC(=O)/C=N/NC(=O)c3ccncc3)cc2)n1	16 (≈ 7.26 µg/mL)	1 (≈ 0.453 µg/mL)	16 (≈ 7.26 µg/mL)	1000 (≈ 453 µg/mL)	≥ 1000	8 (≈ 3.63 µg/mL)	2 (≈ 0.907 µg/mL)													
Nc1ccc(S(=O)(=O)Nc2ccc(Oc3ccccc3)cc2)cc1	500 (≈ 170 µg/mL)	500 (≈ 170 µg/mL)	500 (≈ 170 µg/mL)	1000 (≈ 340 µg/mL)	1000 (≈ 340 µg/mL)	250 (≈ 85.1 µg/mL)	500 (≈ 170 µg/mL)													
O=C(/C=N/NC(=O)c1ccncc1)NNC(=O)c1ccncc1	16 (≈ 5 µg/mL)	1 (≈ 0.312 µg/mL)	16 (≈ 5 µg/mL)	1000 (≈ 312 µg/mL)	> 1000	8 (≈ 2.5 µg/mL)	2 (≈ 0.625 µg/mL)													
C/C(=N\NC(=O)c1ccncc1)C(=O)Nc1ccc(S(=O)(=O)Nc2cc(C)on2)cc1	32 (≈ 14.2 µg/mL)	0.5 (≈ 0.221 µg/mL)	32 (≈ 14.2 µg/mL)	1000 (≈ 442 µg/mL)	≥ 1000	16 (≈ 7.08 µg/mL)	1 (≈ 0.442 µg/mL)	> 500	> 500	> 500	> 500	> 500	> 500	> 500	> 500	> 500	> 500	> 500	> 500	> 500
O=C(O)/C=N/NC(=O)c1ccncc1	4 (≈ 0.773 µg/mL)	0.25 (≈ 0.0483 µg/mL)	8 (≈ 1.55 µg/mL)	250 (≈ 48.3 µg/mL)	> 250	4 (≈ 0.773 µg/mL)	0.5 (≈ 0.0966 µg/mL)													
COc1cnc(NS(=O)(=O)c2ccc(NC(=O)/C(C)=N/NC(=O)c3ccncc3)cc2)nc1	32 (≈ 15 µg/mL)	2 (≈ 0.939 µg/mL)	32 (≈ 15 µg/mL)	≥ 1000	≥ 1000	32 (≈ 15 µg/mL)	2 (≈ 0.939 µg/mL)	> 500	> 500	> 500	> 500	> 500	> 500	> 500	> 500	> 500	> 500	> 500	> 500	> 500
O=C(/C=N/NC(=O)c1ccncc1)Nc1ccc(S(=O)(=O)Nc2nccs2)cc1	8 (≈ 3.44 µg/mL)	2 (≈ 0.861 µg/mL)	8 (≈ 3.44 µg/mL)	250 (≈ 108 µg/mL)	500 (≈ 215 µg/mL)	8 (≈ 3.44 µg/mL)	4 (≈ 1.72 µg/mL)													
O=C(/C=N/NC(=O)c1ccncc1)Nc1ccc(S(=O)(=O)Nc2ncccn2)cc1	16 (≈ 6.81 µg/mL)	1 (≈ 0.425 µg/mL)	16 (≈ 6.81 µg/mL)	500 (≈ 213 µg/mL)	500 (≈ 213 µg/mL)	8 (≈ 3.4 µg/mL)	2 (≈ 0.851 µg/mL)													
Nc1ccc(S(=O)(=O)Nc2ccc(Sc3ccc([N+](=O)[O-])cc3)cc2)cc1	≥ 1000	125 (≈ 50.2 µg/mL)	≥ 1000	≥ 1000	≥ 1000	8 (≈ 3.21 µg/mL)	≥ 1000													
C/C(=N\NC(=O)c1ccncc1)C(=O)O [PYRUVIC ACID ISONIAZID]	16 (≈ 3.32 µg/mL)	1 (≈ 0.207 µg/mL)	16 (≈ 3.32 µg/mL)	500 (≈ 104 µg/mL)	> 1000	8 (≈ 1.66 µg/mL)	1 (≈ 0.207 µg/mL)													
Nc1ccc(S(=O)(=O)Nc2ccc(Oc3ccc(Cl)cc3)cc2)cc1	500 (≈ 187 µg/mL)	250 (≈ 93.7 µg/mL)	500 (≈ 187 µg/mL)	1000 (≈ 375 µg/mL)	1000 (≈ 375 µg/mL)	250 (≈ 93.7 µg/mL)	500 (≈ 187 µg/mL)													
Nc1ccc(S(=O)(=O)Nc2ccccc2Oc2ccccc2)cc1	500 (≈ 170 µg/mL)	250 (≈ 85.1 µg/mL)	500 (≈ 170 µg/mL)	500 (≈ 170 µg/mL)	1000 (≈ 340 µg/mL)	500 (≈ 170 µg/mL)	250 (≈ 85.1 µg/mL)													
C/C(=N\NC(=O)c1ccncc1)C(=O)Nc1ccc(NC(=O)/C(C)=N/NC(=O)c2ccncc2)cc1	250 (≈ 122 µg/mL)	64 (≈ 31.1 µg/mL)	250 (≈ 122 µg/mL)	250 (≈ 122 µg/mL)	250 (≈ 122 µg/mL)	250 (≈ 122 µg/mL)	64 (≈ 31.1 µg/mL)													
NS(=O)(=O)c1ccc(NC(=O)/C=N/NC(=O)c2ccncc2)cc1	32 (≈ 11.1 µg/mL)	1 (≈ 0.347 µg/mL)	32 (≈ 11.1 µg/mL)	1000 (≈ 347 µg/mL)	≥ 1000	16 (≈ 5.56 µg/mL)	2 (≈ 0.695 µg/mL)													
Nc1ccc(S(=O)(=O)Nc2ccc(Oc3ccc(Cl)cc3)c(Cl)c2)cc1	125 (≈ 51.2 µg/mL)	125 (≈ 51.2 µg/mL)	125 (≈ 51.2 µg/mL)	125 (≈ 51.2 µg/mL)	125 (≈ 51.2 µg/mL)	125 (≈ 51.2 µg/mL)	125 (≈ 51.2 µg/mL)													
Nc1ccc(S(=O)(=O)Nc2ccc(-c3ccccc3)cc2)cc1	250 (≈ 81.1 µg/mL)	500 (≈ 162 µg/mL)	500 (≈ 162 µg/mL)	≥ 1000	≥ 1000	250 (≈ 81.1 µg/mL)	500 (≈ 162 µg/mL)													
